Measured values: ChEMBL document CHEMBL4350958, “Rational Design of Short Peptide Variants by Using Kunitzin-RE, an Amphibian-Derived Bioactivity Peptide, for Acquired Potent Broad-Spectrum Antimicrobial and Improved Therapeutic Potential of Commensalism Coinfection of Pathogens” (J Med Chem, 2019)
Calls of active or inactive are those of the source. The rule behind the calls is not given here.

Columns and labels:
Escherichia coli [1] = assay: Bactericidal activity against Escherichia coli ATCC 25922 assessed as reduction in bacterial growth at MBC by time-kill assay; type: functional, organism-based
In short: (§1)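 Time-kill assay. E. coli ATCC 25922, S. aureus ATCC 29213 or C. albicans cgmcc 2.2086 at a final 0.5-1×10^5 CFU mL-1 treated at 1×MBC/MFC. Aliquots collected at different times to calculate survival, with an untreated control. Mean of three independent experiments, each with three technical replicates.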

Escherichia coli [2] = assay: Induction of outer membrane permeabilization in Escherichia coli ATCC 25922 at 1 to 64 uM by NPN-dye based assay; type: organism-based
In short: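 Mid-log E. coli ATCC 25922 (OD600 0.2) with 10 μM NPN in 5 mM HEPES pH 7.4 with 5 mM glucose for 30 min, background subtracted (ex 350, em 420 nm). Mixed with equal volume of peptide (1 to 64 μM) and fluorescence followed to plateau. Uptake normalised to 10 μg/mL polymyxin B. Three independent experiments, each with three technical replicates.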

Candida albicans [3] = assay: Fungicidal activity against Candida albicans cgmcc2.2086 assessed as reduction in bacterial growth at MFC by time-kill assay; type: functional, organism-based; in short: as §1
Lipid bilayer [4] = assay: Induction of membrane disruption in PG/CL/PE large unilamellar vesicles assessed as calcein-entrapped liposome leakage at 1 to 64 uM after 15 mins by spectrofluorophotometric assay
In short: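 Calcein-loaded LUVs (PG/CL/PE 2:1:7 w/w/w, E. coli membrane mimic), extruded through 100-nm filters, free dye removed on Sephadex G-50. Lipid (100 μM) incubated 15 min with peptide (1–64 μM). Calcein release read at ex 490/em 520 nm and normalised to Triton X-100. Triplicate, three biological replicates.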

Candida albicans [5] = assay: Antifungal activity against Candida albicans cgmcc2.2086 assessed as ratio of MIC95 in presence of CaCl2 to in absence of CaCl2; type: functional
In short: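 C. albicans cgmcc 2.2086, (0.5–1) × 10^3 CFU/mL final in MOPS-buffered RPMI 1640, with or without 2 mM CaCl2 (final). Peptide serially diluted in 0.2% BSA and mixed 1:1, 48 h at 28 °C. MIC is the lowest concentration inhibiting 95% of growth by A492. Three independent assays, each with three technical replicates.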

Escherichia coli [6] = assay: Induction of outer membrane permeabilization in Escherichia coli ATCC 25922 at sub-MIC by NPN-dye based assay relative to control
In short: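 Mid-log E. coli ATCC 25922 (OD600 0.2) preloaded 30 min with 10 μM NPN in 5 mM HEPES, pH 7.4, 5 mM glucose; cells mixed with equal volume of peptide solutions (1 to 64 μM). Fluorescence (ex 350, em 420 nm) read until plateau, background-subtracted, expressed as % NPN uptake relative to 10 μg/mL polymyxin B (100%). Three independent experiments, triplicate each.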

Candida albicans [7] = assay: (§2) Antifungal activity against Candida albicans cgmcc2.2086 infected in C57BL/6 mouse model of keratitis assessed as appearance of transparent corneas at 1 to 5 mg/ml administered as topical eye drop every 5 mins for first 4 hrs and every 30 mins for next 7 hrs measured post-last dose; type: functional, organism-based
Candida albicans [8] = assay: as §2, with “reduction in fungal hyphae extention into corneal stroma” for “appearance of transparent corneas”, “dose by periodic acid schiff staining-based histological analysis” for “dose”; type: functional, organism-based
Staphylococcus aureus [9] = assay: Drug uptake in plasma membrane of Staphylococcus aureus ATCC 29213 at MBC measured after 30 mins using FITC-labeled compound by microscopic analysis; type: ADME, organism-based; conditions: in vivo, 0.5 h
In short: (§3)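 E. coli ATCC 25922 or S. aureus ATCC 29213 (OD600 0.2) incubated with FITC-labeled peptide at 1×MBC, 37 °C, 30 min. Cells washed, resuspended with PI (10 μg/mL) in PBS, smeared and imaged by superresolution microscopy using 488 and 535 nm filters for FITC and PI. Peptide-free cells served as controls. Three independent scans.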

Staphylococcus aureus [10] = assay: Induction of morphological changes in Staphylococcus aureus ATCC 29213 assessed as hole formation at MBD measured after 1 hr by atomic force microscopic analysis; type: functional, organism-based
Candida albicans [11] = assay: Fungicidal activity against Candida albicans cgmcc2.2086 assessed as reduction in bacterial growth at MFC measured within 3 mins by time-kill assay relative to control; type: functional; parameters: scale not given: the % may be the effect or the level left
In short: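 Time-kill: cells at a final 0.5–1×10^5 CFU/mL were exposed to peptide at 1×MBC/MFC. Aliquots were removed at intervals to count survivors against an untreated control. Means of three independent experiments, each with three technical replicates.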

Lipid bilayer [12] = assay: Induction of membrane disruption in PG/CL/PE large unilamellar vesicles assessed as calcein-entrapped liposome leakage at 8 uM after 15 mins by spectrofluorophotometric assay relative to control
In short: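 Calcein (70 mM)-loaded LUVs of PG/CL/PE (2:1:7 w/w/w, E. coli membrane mimic), made by freeze-thaw and 100-nm extrusion, free dye removed on Sephadex G-50. LUVs (100 μM) exposed to peptide (1–64 μM) for 15 min. Leakage read at ex 490/em 520 nm: liposomes alone are background, Triton X-100 is 100%. Independent triplicates.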

Staphylococcus aureus [13] = assay: Induction of morphological changes in Staphylococcus aureus ATCC 29213 at MBD measured after 1 hr by atomic force microscopic analysis; type: functional, organism-based
Pseudomonas aeruginosa = assay: Antibacterial activity against melittin-resistant Pseudomonas aeruginosa ATCC 27853 measured after 24 hrs; type: functional, organism-based
Escherichia coli [14] = assay: Drug uptake in plasma membrane of Escherichia coli ATCC 25922 at MBC measured after 30 mins using FITC-labeled compound by microscopic analysis; type: ADME, organism-based; conditions: in vivo, 0.5 h; in short: as §3
Candida albicans [15] = assay: Antifungal activity against Candida albicans cgmcc2.2086 infected in C57BL/6 mouse model of keratitis assessed as reduction in clinical score at 1 to 5 mg/ml administered as topical eye drop every 5 mins for first 4 hrs and every 30 mins for next 7 hrs measured post-last dose; type: functional, organism-based
Staphylococcus aureus [16] = assay: Induction of morphological changes in Staphylococcus aureus ATCC 29213 assessed as tiny hole formation at MBD measured after 1 hr by transmission electron microscopic analysis; type: functional, organism-based
Lipopolysaccharide (LPS) = assay: Displacement of BODIPY-TR-cadaverine from Escherichia coli O111:B4 LPS at 16 uM after 1 hr by spectrofluorophotometric method relative to control
In short: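 E. coli O111:B4 LPS (50 μg/mL) preloaded 4 h with BODIPY-TR-cadaverine (5 μg/mL) in 50 mM Tris, pH 7.4. Mixed 1:1 with peptide (1–64 µM series), 1 h at 37 °C, then fluorescence read. Expressed as %ΔF: 0% is probe with LPS and no peptide, 100% is probe with LPS plus 10 μg/mL polymyxin B. Three technical replicates.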

[17] = Conformational stability in 50% trifluoro-ethyl alcohol assessed as alpha-helical structural propensity at 35 uM by CD spectra analysis; type: physicochemical
In short: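 CD spectra from 190 to 250 nm of peptide at 35 μM in 10 mM PBS, 30 mM SDS micelles or 50% TFE, recorded in a 1.0-mm quartz cell. Ellipticity was converted to mean residue ellipticity. Three independent scans, each averaged over more than 3 runs.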

CC[C@H](C)[C@H](NC(=O)CN)C(=O)NCC(=O)N[C@@H](C)C(=O)N[C@H](C(=O)N[C@@H](CC(C)C)C(=O)N[C@@H](CCCCN)C(=O)N[C@H](C(=O)N[C@@H](CC(C)C)C(=O)N[C@H](C(=O)N[C@H](C(=O)NCC(=O)N[C@@H](CC(C)C)C(=O)N1CCC[C@H]1C(=O)N[C@@H](C)C(=O)N[C@@H](CC(C)C)C(=O)N[C@H](C(=O)N[C@@H](CO)C(=O)N[C@@H](Cc1c[nH]c2ccccc12)C(=O)N[C@H](C(=O)N[C@@H](CCCCN)C(=O)N[C@@H](CCCNC(=N)N)C(=O)N[C@@H](CCCCN)C(=O)N[C@@H](CCCNC(=N)N)C(=O)N[C@@H](CCC(N)=O)C(=O)N[C@@H](CCC(N)=O)C(N)=O)[C@@H](C)CC)[C@@H](C)CC)[C@@H](C)O)[C@@H](C)O)C(C)C)C(C)C [MELITTIN]
Activity (Escherichia coli [1]): Active | Activity (Escherichia coli [2]): Active | Activity (Candida albicans [3]): Active | Activity (Lipid bilayer [4]): Active

H-AARIILRWRFR-NH2
Ratio (Candida albicans [5]): 4 | Activity (Escherichia coli [6]): 15% | Activity (Candida albicans [7]): Active | Activity (Candida albicans [8]): Active | Drug uptake (Staphylococcus aureus [9]): Active | Activity (Staphylococcus aureus [10]): Active | Activity (Candida albicans [11]): 99.99% | Activity (Lipid bilayer [12]): > 40% | Activity (Staphylococcus aureus [13]): Active | Activity (Pseudomonas aeruginosa): Active | Drug uptake (Escherichia coli [14]): Active | Activity (Candida albicans [15]): Active | Activity (Staphylococcus aureus [16]): Active | Activity (Lipopolysaccharide (LPS)): 99%

H-AARRILRWIFR-NH2
Stability [17]: Stable
